The source of these data is ChEMBL document CHEMBL5352507, “Discovery of a Pan-Melanocortin Receptor Antagonist [Ac-DPhe(pI)-Arg-Nal(2')-Orn-NH2] at the MC1R, MC3R, MC4R, and MC5R that Mediates an Increased Feeding Response in Mice and a 40-Fold Selective MC1R Antagonist [Ac-DPhe(pI)-DArg-Nal(2')-Arg-NH2]” (J Med Chem, 2023).

The source made the active and inactive calls. The calls are words filed in the database; no cut-off is given here. Bridge positions count the residues as written; N and C are the ends. Square brackets hold non-standard residues; d marks the D form. Peptide text beside a SMILES is read from it. dPhe(4-I) = N[C@H](Cc1ccc(I)cc1)C(=O)O; 2Nal = N[C@@H](Cc1ccc2ccccc2c1)C(=O)O; hArg = N=C(N)NCCCC[C@H](N)C(=O)O; Cit = NC(=O)NCCC[C@H](N)C(=O)O; Orn = NCCC[C@H](N)C(=O)O; Dab = NCC[C@H](N)C(=O)O; Dap = NC[C@H](N)C(=O)O

The target in series [1] is T1, Melanocortin receptor 4 (Mus musculus, UniProt P56450). Kind of series: Agonist activity against mouse MC4R expressed in HEK293 cells assessed as increase in cAMP level incubated for 2 hrs by AlphaScreen assay. The format is functional, cell-based. Background: Changes in cAMP serve as a functional read-out for many G protein-coupled receptors.
T1 sequence (P56450 whole entry): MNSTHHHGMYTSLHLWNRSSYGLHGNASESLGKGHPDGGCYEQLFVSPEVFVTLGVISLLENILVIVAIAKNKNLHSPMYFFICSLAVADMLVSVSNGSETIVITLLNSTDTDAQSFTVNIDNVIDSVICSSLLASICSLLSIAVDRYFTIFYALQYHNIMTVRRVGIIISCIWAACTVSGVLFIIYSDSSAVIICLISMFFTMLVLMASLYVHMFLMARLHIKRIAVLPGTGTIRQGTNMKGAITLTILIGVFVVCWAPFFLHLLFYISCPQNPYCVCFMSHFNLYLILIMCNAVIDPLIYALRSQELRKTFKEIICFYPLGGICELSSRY
In series [2] the target is T2, Melanocortin receptor 5 (Mus musculus, UniProt P41149). Briefly: Agonist activity against mouse MC5R expressed in HEK293 cells assessed as increase in cAMP level incubated for 2 hrs by AlphaScreen assay. The format is functional, cell-based.
T2 sequence (P41149 whole entry): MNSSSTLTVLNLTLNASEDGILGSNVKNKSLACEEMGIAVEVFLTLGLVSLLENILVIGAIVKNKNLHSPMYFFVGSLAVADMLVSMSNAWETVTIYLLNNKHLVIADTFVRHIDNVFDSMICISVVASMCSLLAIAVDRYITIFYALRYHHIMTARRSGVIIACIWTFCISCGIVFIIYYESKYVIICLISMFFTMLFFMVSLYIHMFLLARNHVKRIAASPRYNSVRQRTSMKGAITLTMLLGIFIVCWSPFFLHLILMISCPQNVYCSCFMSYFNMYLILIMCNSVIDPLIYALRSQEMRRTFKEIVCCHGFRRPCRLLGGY
Series [3] has as its target T3, Melanocortin receptor 3 (Mus musculus, UniProt P33033). Kind of series: Agonist activity against mouse MC3R expressed in HEK293 cells assessed as increase in cAMP level incubated for 2 hrs by AlphaScreen assay. The format is functional, cell-based.
Series [4] has as its target T4, Melanocyte-stimulating hormone receptor (Mus musculus, UniProt Q01727). Kind of series: Partial agonist activity against mouse MC1R expressed in HEK293 cells assessed as increase in cAMP level incubated for 2 hrs by AlphaScreen assay. The format is functional, cell-based.
Series [5] deals with T4, Melanocyte-stimulating hormone receptor. Kind of series: Agonist activity against mouse MC1R expressed in HEK293 cells assessed as increase in cAMP level incubated for 2 hrs by AlphaScreen assay. Type of series: functional, cell-based.
Series [6] shares this target. Kind of series: Binding affinity to mouse MC1R expressed in HEK293 cells coexpressing CRE/beta-galactosidase assessed as inhibition constant. Type of series: cell-based.
For series [7], the target named is T2, Melanocortin receptor 5. Kind of series: Binding affinity to mouse MC5R expressed in HEK293 cells assessed as inhibition constant by schild plot analysis. Type of series: cell-based.
In series [8] the target is Melanocyte-stimulating hormone receptor (Homo sapiens, UniProt Q01726). Kind of series: Binding affinity to human MC1R.
Melanocyte-stimulating hormone receptor (Homo sapiens, UniProt Q01726), sequence (Q01726 whole entry): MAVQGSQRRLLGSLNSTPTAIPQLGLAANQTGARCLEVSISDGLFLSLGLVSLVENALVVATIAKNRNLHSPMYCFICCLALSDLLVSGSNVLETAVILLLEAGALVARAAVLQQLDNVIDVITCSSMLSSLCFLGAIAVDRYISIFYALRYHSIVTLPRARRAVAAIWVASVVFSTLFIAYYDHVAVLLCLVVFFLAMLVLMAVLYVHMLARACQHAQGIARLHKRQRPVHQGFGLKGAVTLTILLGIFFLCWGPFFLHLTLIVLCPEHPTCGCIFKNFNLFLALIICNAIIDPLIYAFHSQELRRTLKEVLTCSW
The target of series [9] is T1, Melanocortin receptor 4. Briefly: Binding affinity to mouse MC4R expressed in HEK293 cells assessed as inhibition constant by schild plot analysis. The format is cell-based.
For series [10], the target named is T2, Melanocortin receptor 5. Kind of series: Binding affinity to mouse MC5R expressed in HEK293 cells coexpressing CRE/beta-galactosidase assessed as inhibition constant. Type of series: cell-based.
Series [11] addresses T4, Melanocyte-stimulating hormone receptor. Briefly: Binding affinity to mouse MC1R expressed in HEK293 cells assessed as inhibition constant by schild plot analysis. The format is cell-based.
Series [12] has as its system Mus musculus. Briefly: In vivo antagonist activity MC4R in wild type C57BL/6J mouse assessed as increase in food intake at 10 nmol per mouse, IT administered directly into the spinal canal and measured for 4 to 6 hrs. The settings on record: time 4-6 hrs. The format is functional, organism-based. In a few lines:
(§1)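 Wild-type male and female mice (mixed 129/Sv×C57BL/6J, in-house colony) on a reversed 12-h light/dark cycle with chow ad libitum. Crossover design with 6–7 days between treatments. […] Cumulative food intake weighed at 0–72 h. n ≥ 8 per group; two-way ANOVA against vehicle.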

Series [13] is described as follows: Toxicity in C57BL/6J mouse assessed as reduction in body weight at 10 to 15 nmol per mouse, IT measured for 24 to 48 hrs. The settings on record: in vivo, other, dose lower 10 nmol, time lower 24 hrs, dose upper 15 nmol, time upper 48 hrs. The gist of the method:
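Wild-type male and female mice (129/Sv×C57BL/6J) in a crossover design, given 10 or 15 nmol intrathecally in 5 μL DMSO/water vehicle. Body weight recorded at 0, 24 and 48 h and compared with vehicle-treated controls.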

For series [14], the system named is Mus musculus. Kind of series: In vivo antagonist activity MC4R in wild type C57BL/6J mouse assessed as increase in food intake at 10 to 15 nmol per mouse, IT administered directly into the spinal canal and measured for 24 hrs. The settings on record: dose 10-15 nmol. Type of series: functional, organism-based. In a few lines: as §1
In series [15] the test system is Mus musculus. Kind of series: In vivo antagonist activity MC4R in wild type C57BL/6J mouse assessed as increase in food intake at 15 nmol per mouse, IT administered directly into the spinal canal and measured for 2 to 6 hrs. Type of series: functional, organism-based. The settings on record: time 2-6 hrs. The gist of the method:
as §1

The target in series [16] is T3, Melanocortin receptor 3. Kind of series: Binding affinity to mouse MC3R expressed in HEK293 cells assessed as inhibition constant by schild plot analysis. The format is cell-based.

T4 sequence (Q01727 whole entry): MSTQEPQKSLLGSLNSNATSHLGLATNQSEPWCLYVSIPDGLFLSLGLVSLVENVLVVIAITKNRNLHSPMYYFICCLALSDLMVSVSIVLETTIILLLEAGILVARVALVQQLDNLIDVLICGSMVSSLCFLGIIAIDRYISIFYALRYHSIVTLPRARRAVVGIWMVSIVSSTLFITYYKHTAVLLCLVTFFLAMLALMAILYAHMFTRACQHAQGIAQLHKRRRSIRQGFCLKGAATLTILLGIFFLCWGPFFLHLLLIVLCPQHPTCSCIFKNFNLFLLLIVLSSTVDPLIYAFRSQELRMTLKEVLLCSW
T3 sequence (P33033 whole entry): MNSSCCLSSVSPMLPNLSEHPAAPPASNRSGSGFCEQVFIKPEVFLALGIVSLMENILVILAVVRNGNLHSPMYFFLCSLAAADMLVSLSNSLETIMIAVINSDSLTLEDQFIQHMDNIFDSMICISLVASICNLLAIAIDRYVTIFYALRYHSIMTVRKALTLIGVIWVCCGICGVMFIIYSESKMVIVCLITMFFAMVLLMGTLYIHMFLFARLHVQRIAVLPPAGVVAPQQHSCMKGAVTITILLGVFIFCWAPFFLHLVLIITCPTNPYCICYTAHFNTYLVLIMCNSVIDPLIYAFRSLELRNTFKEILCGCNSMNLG

Usually EC50 stands for the concentration at which the effect is half-maximal. As for `CC(=O)N[C@H](Cc1ccc(I)cc1)C(=O)N[C@@H](CCCCN)C(=O)N[C@@H](Cc1ccc2ccccc2c1)C(=O)N[C@@H](CCCNC(=N)N)C(N)=O` (Ac-[dPhe(4-I)]K[2Nal]R-NH2), the EC50 at Melanocortin receptor 4 [1] is greater than 100 µM.

On to `CC(=O)N[C@H](Cc1ccc(I)cc1)C(=O)N[C@@H](CCCNC(=N)N)C(=O)N[C@@H](Cc1ccc2ccccc2c1)C(=O)N[C@@H](CCN)C(N)=O` (Ac-[dPhe(4-I)]R[2Nal][Dab]-NH2), for which the EC50 at Melanocortin receptor 5 [2] is greater than 100 µM; at Melanocortin receptor 4 [1] it was greater than 100 µM; on Melanocortin receptor 3 [3] it was greater than 100 µM; in [4], 1.1 µM.

As for `CC(=O)N[C@H](Cc1ccc(I)cc1)C(=O)N[C@@H](CCCNC(=N)N)C(=O)N[C@@H](Cc1ccc2ccccc2c1)C(=O)N[C@@H](CCCNC(N)=O)C(N)=O` (Ac-[dPhe(4-I)]R[2Nal][Cit]-NH2), the EC50 (at Melanocortin receptor 5 [2]; on Melanocortin receptor 4 [1]; in [5]; at Melanocortin receptor 3 [3]) was greater than 100 µM each time.

Usually Ki stands for a dissociation constant, usually derived from enzyme kinetics or from competition with a known ligand. On to `C[C@@H]1NC(=O)[C@H](CC(N)=O)NC(=O)[C@H](Cc2ccccc2)NC(=O)[C@H](Cc2ccccc2)NC(=O)[C@H](CCCN=C(N)N)NC(=O)[C@@H](NC(=O)[C@@H](N)Cc2ccc(O)cc2)CCC(=O)NC[C@@H](C(=O)N[C@@H](Cc2ccc(O)cc2)C(N)=O)NC(=O)[C@H](Cc2ccccc2)NC1=O` (H-YERFFNAF[Dap]Y-NH2; lactam 2-9), for which the Ki in series [6] turned out to be 1.2 µM.

Turning to `CC(=O)N[C@H](Cc1ccc(I)cc1)C(=O)N[C@@H](CCCNC(=N)N)C(=O)N[C@@H](Cc1ccc2ccccc2c1)C(=O)N[C@@H](CCCCNC(=N)N)C(N)=O` (Ac-[dPhe(4-I)]R[2Nal][hArg]-NH2), the EC50 at Melanocortin receptor 5 [2], at Melanocortin receptor 4 [1] and at Melanocortin receptor 3 [3] was greater than 100 µM in each case. In addition, at Melanocortin receptor 5 [7], the Ki is 1 µM.

In the case of `CC(=O)N[C@H](Cc1ccc(I)cc1)C(=O)N[C@@H](CCC(=O)O)C(=O)N[C@@H](Cc1ccc2ccccc2c1)C(=O)N[C@@H](CCCNC(=N)N)C(N)=O` (Ac-[dPhe(4-I)]E[2Nal]R-NH2), the EC50 (on Melanocortin receptor 5 [2]; at Melanocortin receptor 4 [1]; in series [5]; on Melanocortin receptor 3 [3]) was greater than 100 µM throughout.

For `CC(C)[C@H](NC(=O)[C@@H]1CCC(=O)NCC(=O)N[C@@H](C2CCCC2)C(=O)N[C@H](Cc2ccc3ccccc3c2)C(=O)N[C@@H](CCCNC(=N)N)C(=O)N[C@@H](Cc2c[nH]c3ccccc23)C(=O)N1)C(=O)N[C@H](C(=O)NCC(N)=O)C(C)C`, affinity in [8] was put at a Ki of 0.053 µM.

On to `CC(=O)N[C@H](Cc1ccc(I)cc1)C(=O)N[C@@H](CCCN)C(=O)N[C@@H](Cc1ccc2ccccc2c1)C(=O)N[C@@H](CCCNC(=N)N)C(N)=O` (Ac-[dPhe(4-I)][Orn][2Nal]R-NH2), for which the EC50 at Melanocortin receptor 5 [2], on Melanocortin receptor 4 [1] and on Melanocortin receptor 3 [3] was greater than 100 µM each time. Further, the inhibitory constant (Ki) at Melanocortin receptor 4 [9] came to 0.1 µM.

As to `CC(=O)N[C@H](Cc1ccc(I)cc1)C(=O)N[C@@H](CCCNC(=N)N)C(=O)N[C@@H](Cc1ccc2ccccc2c1)C(=O)N[C@@H](CN)C(N)=O` (Ac-[dPhe(4-I)]R[2Nal][Dap]-NH2), the EC50 at Melanocortin receptor 5 [2], on Melanocortin receptor 4 [1] and at Melanocortin receptor 3 [3] was greater than 100 µM throughout.

In the case of `CCCC[C@H](NC(C)=O)C(=O)N[C@H]1CC(=O)NCCCC[C@@H](C(N)=O)NC(=O)[C@@H](Cc2ccc3ccccc3c2)NC(=O)[C@H](CCCNC(=N)N)NC(=O)[C@@H](Cc2ccc3ccccc3c2)NC(=O)[C@H](Cc2cn(C)cn2)NC1=O`, at Melanocortin receptor 5 [10], the Ki came out at 0.063 µM.

For `CC(=O)N[C@H](Cc1ccc(I)cc1)C(=O)N[C@@H](Cc1c[nH]cn1)C(=O)N[C@@H](Cc1ccc2ccccc2c1)C(=O)N[C@@H](CCCNC(=N)N)C(N)=O` (Ac-[dPhe(4-I)]H[2Nal]R-NH2), the concentration for a half-maximal effect (EC50) at Melanocortin receptor 5 [2] and on Melanocortin receptor 4 [1] was greater than 100 µM each time. The inhibitory constant (Ki) at Melanocortin receptor 4 [9] was determined as 0.1 µM.

For the compound `CC(=O)N[C@H](Cc1ccc(I)cc1)C(=O)N[C@H](CCCCN)C(=O)N[C@@H](Cc1ccc2ccccc2c1)C(=O)N[C@@H](CCCNC(=N)N)C(N)=O` (Ac-[dPhe(4-I)][dK][2Nal]R-NH2), the EC50 (on Melanocortin receptor 4 [1]; in [5]) was greater than 100 µM throughout.

In the case of `CC(=O)N[C@H](Cc1ccc(I)cc1)C(=O)N[C@@H](CN)C(=O)N[C@@H](Cc1ccc2ccccc2c1)C(=O)N[C@@H](CCCNC(=N)N)C(N)=O` (Ac-[dPhe(4-I)][Dap][2Nal]R-NH2), the EC50 (on Melanocortin receptor 5 [2]; on Melanocortin receptor 4 [1]; in [5]; at Melanocortin receptor 3 [3]) was greater than 100 µM throughout. Moreover, the Ki in series [11] stood at 0.1 µM.

As for `CC(=O)N[C@H](Cc1ccc(I)cc1)C(=O)N[C@@H](CCCNC(N)=O)C(=O)N[C@@H](Cc1ccc2ccccc2c1)C(=O)N[C@@H](CCCNC(=N)N)C(N)=O` (Ac-[dPhe(4-I)][Cit][2Nal]R-NH2), the EC50 at Melanocortin receptor 5 [2] and at Melanocortin receptor 4 [1] was greater than 100 µM throughout.

As to `CC(=O)N[C@H](Cc1ccc(I)cc1)C(=O)N[C@@H](CCCNC(=N)N)C(=O)N[C@@H](Cc1ccc2ccccc2c1)C(=O)N[C@@H](CCCN)C(N)=O` (Ac-[dPhe(4-I)]R[2Nal][Orn]-NH2), the outcome in the series on Mus musculus [12] and with Mus musculus [15] was Active. Besides, the Activity result in series [13] was “Non-Toxic”. Besides, in the series on Mus musculus [14], the outcome was inactive.

As to `CC(=O)N[C@H](Cc1ccc(I)cc1)C(=O)N[C@@H](CCCNC(=N)N)C(=O)N[C@@H](Cc1ccc2ccccc2c1)C(=O)N[C@@H](Cc1c[nH]cn1)C(N)=O` (Ac-[dPhe(4-I)]R[2Nal]H-NH2), the figures for the concentration for a half-maximal effect (EC50) (on Melanocortin receptor 5 [2]; on Melanocortin receptor 4 [1]; in series [4]) were greater than 100 µM, greater than 100 µM and 0.4 µM, respectively. The Ki at Melanocortin receptor 3 [16] worked out at 0.1 µM.
